Source: PubChem (Sanford-Burnham Center for Chemical Genomics)
CRFR2-BP antag = antagonists of CRF-BP/CRF-R2 complex, primary screen, cell-based, HEK293, calcium dye fluorescence, uHTS; CRF-induced calcium fluorescence; inhibition, % at 11.8 µM; 0.59% of 350,000 active;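 active means inhibition of the ligand-induced calcium signal above about 50% at the single tested concentration, limit read from the data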
UPR CHOP act = activators of apoptotic CHOP UPR arm, primary screen, cell-based, CHO-CHOP luciferase reporter, luminescence, uHTS. UPR activation; percent of tunicamycin response over DMSO baseline. activation, % at 10 µM. 0.34% of 330,000 active;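 active means at 10 µM dose, activation of 40% or more, normalized to positive control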;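 further: 100% = tunicamycin at 10 µg/mL and 0% = DMSO alone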
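Material: CHO-CHOP cells, stable luciferase reporter of PERK-eIF2a-CHOP signalling; quantity: 500 reporter cells seeded per well; buffer or medium: F12 medium containing 10% fetal bovine serum; compound: one dose, 10 µM in 0.5% DMSO; incubation: 6 h compound treatment, 37 °C; measured by: Steady-Glo luciferase luminescence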
UPR XBP1 act = activators of adaptive XBP1 UPR arm, primary screen, cell-based, CHO-XBP1 luciferase reporter, luminescence, uHTS; IRE1-XBP1 UPR activation; percent of tunicamycin response, DMSO as zero; activation, % at 20 µM; 0.33% of 330,000 active; AID 463104, 2010;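 active means versus positive control, 20 µM dose yields 30% or more activation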;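 further: 100% = tunicamycin at 10 µg/mL and 0% = DMSO only wells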
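Material – CHO cell line with stable XBP1 luciferase reporter · Buffer or medium – F12 plus 10% FBS · Compound – single point, 20 µM final compound, 1% DMSO · Schedule – 16-18 h cell attachment at 37 °C, then 6 h compound exposure · Signal – Steady-Glo luminescence read · Benchmarks – high control tunicamycin 10 µg/mL final, low control DMSO vehicle only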
Jurkat NFkB inh = inhibitors of induced NF-kB luciferase reporter, primary screen, TCR NF-kB activation inhibitor project, cell-based, luminescence, uHTS; Jurkat, PMA/ionomycin-induced NF-kB luciferase reporter; inhibition, % at 4 µM; 0.53% of 330,000 active; AID 435003, 2010; in the data active means inhibition above about 50%
697 NFkB inh = inhibitors of PMA/ionomycin-induced NF-kB reporter, 697 cells, primary screen, B-cell NF-kB inhibitor project, cell-based, luminescence, uHTS. 697 B-cell NF-kB luciferase reporter, 16 h. inhibition, % at 4 µM. 0.33% of 330,000 active; in the data active means inhibition above about 35%
UPR XBP1 confirm = IRE1-XBP1 UPR arm activators, confirmation, cell-based, CHO-XBP1 luciferase reporter, luminescence, single concentration | shares compounds with UPR XBP1 act | activation, % at 20 µM | 63% of 1,000 active | AID 485299, 2010;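 active means reporter signal at least 30% of the positive control's activation in two or more of four replicate wells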;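 further: plate controls were DMSO negative control for no effect and tunicamycin 10 µg/mL positive control for full effect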
Numbers without * were called inactive. Rows were chosen to be rich in hits. Some 1.8% of all compounds tested hit in one or more screens of this group.

What do the screens show for `COc1ccc(C(=O)N/N=C/c2ccccc2OC(=O)c2ccccc2)cc1`?
CRFR2-BP antag: 6.0; UPR CHOP act: 1.7; UPR XBP1 act: 51.2*; Jurkat NFkB inh: -35.0; 697 NFkB inh: -105.7; UPR XBP1 confirm: 29.8

Results for CC1=CC(C)[C@H](/C=N/n2c(=O)[nH]c3c([nH]c4ccc(C)cc43)c2=O)C(C)C1 (some centres undefined) ?
CRFR2-BP antag: -1.6; UPR CHOP act: 3.4; UPR XBP1 act: 86.8*; Jurkat NFkB inh: 6.2; 697 NFkB inh: 11.6; UPR XBP1 confirm: 98.8*

How did Cc1ccc2nc(-c3ccc(O)cc3)oc2c1 do in these assays?
CRFR2-BP antag: 17.2; UPR CHOP act: 1.1; UPR XBP1 act: -1.3; Jurkat NFkB inh: -133.9; 697 NFkB inh: -223.9

What do the screens show for `Cc1cccc(N2CCN(C(=S)Nc3ccc4nc(N5CCN(C)CC5)cc(C)c4c3)CC2C)c1` (centres undefined)?
CRFR2-BP antag: -0.7; UPR CHOP act: 7.7; UPR XBP1 act: 62.1*; Jurkat NFkB inh: 7.3; 697 NFkB inh: 5.7; UPR XBP1 confirm: 47.2*

What do the screens show for `Cc1cc(N/N=C/c2ccc(O)cc2)c2cccc(C)c2n1`?
CRFR2-BP antag: 13.6; UPR CHOP act: 2.2; UPR XBP1 act: -3.8; Jurkat NFkB inh: -6.2; 697 NFkB inh: -56.2

Results for CCOC(=O)c1c(S(=O)(=O)Nc2ccccn2)c(C)n(C)c1C ?
CRFR2-BP antag: -1.1; UPR CHOP act: 0.6; UPR XBP1 act: 1.8; Jurkat NFkB inh: 1.5; 697 NFkB inh: 4.6

How did CCCCNc1c(-c2ccc(SC(C)CC)cc2)nc2cnccn12 (centres undefined) do in these assays?
CRFR2-BP antag: -14.1; UPR CHOP act: 4.3; UPR XBP1 act: 56.6*; Jurkat NFkB inh: 6.4; 697 NFkB inh: -59.4; UPR XBP1 confirm: 50.0*

How did Brc1cc(Br)c2ncnc(N3CCCCC3)c2c1 do in these assays?
CRFR2-BP antag: -18.7; UPR CHOP act: -0.9; UPR XBP1 act: 59.3*; Jurkat NFkB inh: 10.3; 697 NFkB inh: -9.4; UPR XBP1 confirm: 40.9*

Results for O=C(Nc1ccc(S(=O)(=O)N2CCOCC2)cc1)c1ccc([N+](=O)[O-])cc1Cl ?
CRFR2-BP antag: 7.7; UPR CHOP act: -3.4; UPR XBP1 act: -8.6; Jurkat NFkB inh: 17.9; 697 NFkB inh: 12.0

What do the screens show for `O=C(COc1ccc(Cl)cc1Cl)N1CCNC1=O`?
CRFR2-BP antag: 20.7; UPR CHOP act: 0.3; UPR XBP1 act: -0.8; Jurkat NFkB inh: 5.5; 697 NFkB inh: 3.0

What do the screens show for `Cc1ccc(NC(=O)c2cc(S(=O)(=O)N(C)C)ccc2N2CCCC2)cc1S(=O)(=O)N(C)C`?
CRFR2-BP antag: -0.7; UPR CHOP act: 10.7; UPR XBP1 act: 53.0*; Jurkat NFkB inh: -23.0; 697 NFkB inh: 21.9; UPR XBP1 confirm: 67.1*

What do the screens show for `CC(=O)Nc1sc(C)c(C)c1C(=O)OCC(=O)Nc1cccc(C)c1`?
CRFR2-BP antag: -9.5; UPR CHOP act: 0.9; UPR XBP1 act: 37.4*; Jurkat NFkB inh: -22.0; 697 NFkB inh: -8.9; UPR XBP1 confirm: 5.4

How did Cc1cc(NC(=O)/C(C#N)=C/c2ccc(-c3ccc(SC(F)F)cc3)o2)n(-c2ccccc2)n1 do in these assays?
CRFR2-BP antag: 34.2; UPR CHOP act: 35.5; UPR XBP1 act: 36.9*; Jurkat NFkB inh: -21.0; 697 NFkB inh: -46.5; UPR XBP1 confirm: 34.0*

What do the screens show for `Cc1ccc(NC(=O)Cn2cc([N+](=O)[O-])nc2C)cc1C`?
CRFR2-BP antag: 9.2; UPR CHOP act: 2.2; UPR XBP1 act: -1.3; Jurkat NFkB inh: -6.3; 697 NFkB inh: -4.3

What do the screens show for `CCOc1cccc2sc(N(CCCN(C)C)C(=O)c3ccc(S(=O)(=O)N(CC)Cc4ccccc4)cc3)nc12`?
CRFR2-BP antag: -24.2; UPR CHOP act: 9.1; UPR XBP1 act: 42.6*; Jurkat NFkB inh: 12.2; 697 NFkB inh: -85.2; UPR XBP1 confirm: 11.8

Results for O=S(CC(O)(c1ccccc1)c1ccccc1)CC(O)(c1ccccc1)c1ccccc1 ?
CRFR2-BP antag: -11.2

Results for COc1ccc(CNCCC(c2ccc(OC)cc2)c2ccccc2OC)cc1 (centres undefined) ?
CRFR2-BP antag: 0.1; UPR CHOP act: 2.3; UPR XBP1 act: -2.8; Jurkat NFkB inh: -0.5; 697 NFkB inh: -18.1

How did O=S(=O)(c1ccc2nc(-c3ccccc3)[nH]c2c1)N1CCN(c2ccc(Cl)cc2)CC1 do in these assays?
CRFR2-BP antag: -17.2; UPR CHOP act: 20.3; UPR XBP1 act: 90.1*; Jurkat NFkB inh: 5.9; 697 NFkB inh: -17.2; UPR XBP1 confirm: 115.1*

Results for COc1ccc(C(CCNC(C)c2ccccc2)c2ccc(F)cc2)cc1 (centres undefined) ?
CRFR2-BP antag: -86.1; UPR CHOP act: 1.7; UPR XBP1 act: 45.5*; Jurkat NFkB inh: 6.6; 697 NFkB inh: -5.5; UPR XBP1 confirm: 63.2*

How did C=CCN(C(C(=O)OC)C(C)C)S(=O)(=O)CCNCc1ccccc1 (centres undefined) do in these assays?
CRFR2-BP antag: -4.7

How did CNc1nc(Nc2ccc([N+](=O)[O-])cc2)nc(OCC(F)(F)F)n1 do in these assays?
CRFR2-BP antag: 11.1; UPR CHOP act: -1.4; UPR XBP1 act: 121.9*; Jurkat NFkB inh: 1.7; 697 NFkB inh: 9.7; UPR XBP1 confirm: 3.3

Results for O=C(/C=C/c1ccccc1)NC(NC(=S)Nc1cccc(Cl)c1)C(Cl)(Cl)Cl (centres undefined) ?
CRFR2-BP antag: 10.2; UPR CHOP act: 36.4; UPR XBP1 act: 51.2*; Jurkat NFkB inh: -6.7; 697 NFkB inh: -26.5; UPR XBP1 confirm: 30.2*

How did O=C(NC(CC(=O)N1CCN(c2ccccc2O)CC1)c1ccccc1)c1ccccc1Cl (centres undefined) do in these assays?
CRFR2-BP antag: 0.5; UPR CHOP act: -0.4; UPR XBP1 act: -2.6; Jurkat NFkB inh: 14.3; 697 NFkB inh: 18.0

Results for O=C1Nc2ccccc2/C1=C/c1ccc([N+](=O)[O-])cc1 ?
CRFR2-BP antag: -7.4; UPR CHOP act: 13.0; UPR XBP1 act: 74.8*; Jurkat NFkB inh: 15.3; 697 NFkB inh: 17.9; UPR XBP1 confirm: 76.5*

What do the screens show for `Cn1nc(C(F)(F)F)c(/C=N/OC(=O)c2ccccc2)c1SCc1ccc(Cl)cc1`?
CRFR2-BP antag: 8.5; UPR CHOP act: 11.9; UPR XBP1 act: 48.2*; Jurkat NFkB inh: -9.3; 697 NFkB inh: 3.7; UPR XBP1 confirm: 89.5*

How did O=Cc1cn(-c2ccccc2)nc1-c1cc2cc(O)ccc2oc1=O do in these assays?
CRFR2-BP antag: -17.7; UPR CHOP act: -0.6; UPR XBP1 act: -3.0; Jurkat NFkB inh: 0.9; 697 NFkB inh: 6.1
